Here are results for two molecules from ChEMBL document CHEMBL1149797, “Synthesis and in vitro antibacterial activities of novel oxazolidinones” (Eur J Med Chem, 2008).

By MIC is commonly meant the lowest concentration that inhibits growth of the organism. A higher MIC goes with a less susceptible organism. In general, AUC refers to concentration integrated over time. Read a low AUC as less exposure. By Cmax is commonly meant the maximum level reached in the sampled fluid or tissue. For orientation: Tmax means the time at which the peak concentration occurs. Broadly, the half-life is the time in which the quantity being followed falls by half. Low values mean rapid decline, high ones slow decline. The term bioavailability denotes the share of a dose that reaches the circulation, judged against a reference dose that is usually intravenous. Higher therefore signals much systemic uptake.

Data set [1] has as its system Staphylococcus epidermidis. In words: Antibacterial activity against Staphylococcus epidermidis ATCC 155 by broth microdilution technique. Format: functional. The gist of the method:
(§1)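 Broth microdilution per CLSI (NCCLS) guidelines. Compounds were dissolved in DMSO with water added to give an 80% DMSO stock, then diluted 1:10 to working solutions in water or medium. They were tested at 0.125, 0.25, 0.5, 1, 2, 4, 8 and 16 (two-fold series) against the final inoculum. Each run included sterility controls and vehicle controls (plain medium; 4%, 2%, 1% DMSO). MIC was read as growth inhibition.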
(Dilution methods test growth across graded concentrations, often in twofold steps.)

Data set [2] is described as follows: AUC in Sprague-Dawley rat at 30 mg/kg, po. The arrangement: dose 30 mg/kg, route oral. Format: ADME, organism-based. The conditions noted are these: plasma. The gist of the method: (§2)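 Male Sprague-Dawley rats, 8-10 weeks old, fasted 18 h, fed again 4 h after dosing, water ad libitum. Oral dose of 30 mg/kg as a homogeneous suspension in 0.5% w/v CMC in normal saline. Serial retro-orbital samples into heparinized tubes; plasma separated at ambient temperature and assayed at once by HPLC with calibrators in drug-free rat plasma. Cmax, tmax, AUC0-∞ and t1/2 calculated.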

Data set [3] concerns Staphylococcus aureus. Kind of data set: Antibacterial activity against Staphylococcus aureus ATCC 25923 by broth microdilution technique. Type of data set: functional. In short, it runs like this: as §1
A short description of data set [4]: Cmax in Sprague-Dawley rat at 30 mg/kg, po. As to conditions: in vivo. The arrangement: dose 30 mg/kg, route oral. Format: ADME, organism-based. In short, it runs like this:
as §2

The nature of data set [5]: Tmax in Sprague-Dawley rat at 10 mg/kg, iv. Format: ADME, organism-based. More on the design: dose 10 mg/kg, route intravenous. The conditions noted are these: in vivo. The gist of the method:
(§3)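 Male Sprague-Dawley rats, 8-10 weeks old, fasted 18 h, with food returned 4 h post-dose and water free. The compound was given as a clear solution in PEG-400/cremophore/ethanol/propylene glycol/saline via the tail vein at 10 mg/kg. Retro-orbital blood went into heparinized tubes at intervals, and plasma was spun and analysed immediately by HPLC against spiked rat-plasma calibrators. Cmax, tmax, AUC0-∞ and t1/2 were derived.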

The test system of data set [6] is Enterococcus faecalis. In words: Antibacterial activity against multidrug-resistant Enterococcus faecalis ATCC 700802 by broth microdilution technique. Type of data set: functional. The gist of the method: (§4)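 Broth microdilution per NCCLS/CLSI. Compounds dissolved in DMSO with water added to give an 80% DMSO stock. Stock diluted 1:10 in 4-8% DMSO in water or medium to make the working solution. Tested at […]. Sterility controls run with each set. Inoculum viability controls included plain medium and 4%, 2% and 1% DMSO vehicle. MIC taken as growth inhibition.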

Data set [7] in a line: Half life in Sprague-Dawley rat at 30 mg/kg, po. Format: ADME, organism-based. As to conditions: in vivo. The arrangement: dose 30 mg/kg, route oral. The gist of the method:
as §2

Data set [8] can be described thus: Tmax in Sprague-Dawley rat at 30 mg/kg, po. Type of data set: ADME, organism-based. More on the design: dose 30 mg/kg, route oral. The conditions noted are these: in vivo. In short, it runs like this: as §2
Data set [9] can be described thus: Half life in Sprague-Dawley rat at 10 mg/kg, iv. Format: ADME, organism-based. More on the design: dose 10 mg/kg, route intravenous. The conditions noted are these: in vivo. In short, it runs like this: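 The compound was given as a clear solution in PEG-400/cremophore/ethanol/propylene glycol/saline via the tail vein at 10 mg/kg. Retro-orbital blood went into heparinized tubes at intervals, and plasma was spun and analysed immediately by HPLC against spiked rat-plasma calibrators. Cmax, tmax, AUC0-∞ and t1/2 were derived.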

The nature of data set [10]: AUC in Sprague-Dawley rat at 10 mg/kg, iv. The conditions noted are these: plasma. Format: ADME, organism-based. The arrangement: dose 10 mg/kg, route intravenous. The gist of the method:
as §3

In data set [11] the test system is Staphylococcus aureus. In words: Antibacterial activity against methicillin-resistant Staphylococcus aureus ATCC 700699 by broth microdilution technique. Type of data set: functional. The gist of the method: as §4
For another data set, the system named is Streptococcus pneumoniae. In words: Antibacterial activity against multidrug-resistant Streptococcus pneumoniae ATCC 700904 by broth microdilution technique. Type of data set: functional. The gist of the method: as §4
A short description of data set [12]: Cmax in Sprague-Dawley rat at 10 mg/kg, iv. Format: ADME, organism-based. More on the design: dose 10 mg/kg, route intravenous. The conditions noted are these: in vivo. In short, it runs like this: as §3
For data set [13], the system named is Staphylococcus aureus. In words: Antibacterial activity against Staphylococcus aureus ATCC 29213 by broth microdilution technique. Type of data set: functional. The gist of the method: as §4
A short description of data set [14]: Bioavailability in Sprague-Dawley rat at 30 mg/kg, po. As to conditions: in vivo.
Data set [15] has as its system Staphylococcus aureus. Kind of data set: Antibacterial activity against linezolid-resistant Staphylococcus aureus NRS 119 with G 2576T mutation by broth microdilution technique. Format: functional. In short, it runs like this:
as §4

In a further data set the test system is Streptococcus pyogenes. In words: Antibacterial activity against Streptococcus pyogenes ATCC 14289 by broth microdilution technique. Format: functional. In short, it runs like this:
as §1

The test system of data set [16] is Enterococcus faecalis. Kind of data set: Antibacterial activity against Enterococcus faecalis ATCC 35550 by broth microdilution technique. Type of data set: functional. The gist of the method: as §1
Data set [17] deals with Staphylococcus aureus. Kind of data set: Antibacterial activity against linezolid-resistant Staphylococcus aureus NRS 120 with G 2576T mutation by broth microdilution technique. Format: functional. In short, it runs like this: as §4
In data set [18] the test system is Staphylococcus aureus. Kind of data set: Antibacterial activity against Staphylococcus aureus ATCC 14154 by broth microdilution technique. Type of data set: functional. In short, it runs like this: as §4
Another data set deals with Enterococcus faecium. Kind of data set: Antibacterial activity against vancomycin-resistant Enterococcus faecium ATCC 700221 by broth microdilution technique. Format: functional. The gist of the method: as §4
In another data set the test system is Bacillus cereus. In words: Antibacterial activity against Bacillus cereus ATCC 11778 by broth microdilution technique. Type of data set: functional. The gist of the method:
as §1

Another data set relates to Bacillus pumilus. In words: Antibacterial activity against Bacillus pumilus ATCC 14884 by broth microdilution technique. Type of data set: functional. The gist of the method:
as §1

Data set [19] can be described thus: Tmax in Sprague-Dawley rat at 25 mg/kg, po. Format: ADME, organism-based. As to conditions: in vivo. More on the design: dose 25 mg/kg, route oral.

In brackets after ≈: the same amount, converted by molar mass.

Turning to `CC(=O)NC[C@H]1CN(c2ccc([N+]3([O-])CCN(C(=O)/C=C/c4ccc([N+](=O)[O-])o4)CC3)c(F)c2)C(=O)O1`, the MIC is 0.12 mg/L (≈ 0.232 µM) in data set [1]; 0.5 mg/L (≈ 0.966 µM) against Staphylococcus aureus [3]; 1 mg/L (≈ 1.93 µM) against Enterococcus faecalis [6]; 0.5 mg/L (≈ 0.966 µM) in the data set with Staphylococcus aureus [11]; 0.25 mg/L (≈ 0.483 µM) in the data set with Streptococcus pneumoniae; 1 mg/L (≈ 1.93 µM) against Staphylococcus aureus [13]. Further, the minimal inhibitory concentration (MIC) was 2 mg/L (≈ 3.86 µM) in the data set on Staphylococcus aureus [15]; 0.12 mg/L (≈ 0.232 µM) with Streptococcus pyogenes; 1 mg/L (≈ 1.93 µM) against Enterococcus faecalis [16]; 2 mg/L (≈ 3.86 µM) in the data set on Staphylococcus aureus [17]; 1 mg/L (≈ 1.93 µM) against Staphylococcus aureus [18]; 0.5 mg/L (≈ 0.966 µM) in the data set with Enterococcus faecium. Also, the AUC in data set [2] was 1.87 µg·h/mL; in data set [10], 1.03 µg·h/mL. Further, the results for the Cmax in data set [4] and in [12] were 1.21 µg/mL and 9.18 µg/mL, respectively. Further, the time of peak concentration (Tmax) in data set [5] came out at 0 h; in [8], 10.2 min. For the same molecule, the half-life in data set [7] was 58.2 min; in data set [9], 57 min. Besides, the bioavailability in data set [14] came out at 60%.

For the molecule `CC(=O)NC[C@H]1CN(c2ccc(N3CCOCC3)c(F)c2)C(=O)O1` [LINEZOLID], the minimal inhibitory concentration (MIC) is 1 mg/L (≈ 2.96 µM) in data set [1]; 1 mg/L (≈ 2.96 µM) against Staphylococcus aureus [11]; 0.25 mg/L (≈ 0.741 µM) in the data set on Streptococcus pneumoniae; 2 mg/L (≈ 5.93 µM) in the data set on Bacillus cereus; more than 16 mg/L in the data set on Staphylococcus aureus [15]; 1 mg/L (≈ 2.96 µM) against Streptococcus pyogenes. In addition, the MIC in the data set on Bacillus pumilus is 0.5 mg/L (≈ 1.48 µM); with Staphylococcus aureus [17] it was more than 16 mg/L; in the data set on Staphylococcus aureus [18], 1 mg/L (≈ 2.96 µM); in the data set on Enterococcus faecium, 1 mg/L (≈ 2.96 µM). Besides, the Tmax in data set [5] came to 0 h; in data set [19], 18.6 min.
